The results in this text go back to ChEMBL document CHEMBL1148783, “Selection of a respiratory syncytial virus fusion inhibitor clinical candidate, part 1: improving the pharmacokinetic profile using the structure-property relationship” (J Med Chem, 2007).

The structures appear in SMILES notation. Some results are limits rather than exact numbers.

Data set [1] can be described thus: Half life (24 to 96 hrs) in Sprague-Dawley rat lung. The class given is ADME, tissue-based. A digest of the protocol:
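Lung half-life came from IV-dosed male Sprague-Dawley rats (1 mg/kg, 10 min tail-vein infusion), with three animals per time point. Lungs were homogenized in water (1/9 w/v) and analyzed by LC-MS/MS, using the concentrations measured between 24 and 96 h post-dose.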

A short description of data set [2]: Cytotoxicity against HeLaM cells. The class given is cell-based, M-HeLa. To be noted: human.
The subject of data set [3] is Respiratory syncytial virus. Put plainly: Antiviral activity against RSV in HeLaM cells. To be noted: human respiratory syncytial virus. In kind it is functional, organism-based. A digest of the protocol: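 HeLaM epithelial-like cells infected with RSV with or without a range of compound concentrations, with virus, cell and cytotoxicity controls and ribavirin as reference in each test. After one week of incubation, viability was read by MTT and spectrophotometric OD. pEC50 was calculated from the OD values.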

The nature of data set [4]: Drug level in Sprague-Dawley rat lung after 4 hrs. The conditions noted are these: read-out: Drug uptake. The class given is ADME, tissue-based. A digest of the protocol: (§1)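 Male Sprague-Dawley rats (250-300 g) were given a 10 min tail-vein infusion at a final dose of 1 mg/kg. Three rats per time point were killed at 4, 24, 96 and 168 h. Plasma was taken from EDTA blood, and lung was homogenized 1/9 w/v in demineralized water. Samples were stored at ≤-18 °C and quantified by a qualified LC-MS/MS method.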

Data set [5] can be described thus: Drug level in Sprague-Dawley rat lung after 24 hrs. The class given is ADME, tissue-based. The conditions noted are these: read-out: Drug uptake. In outline:
as §1

The nature of data set [6]: Drug level in Sprague-Dawley rat lung after 96 hrs. In kind it is ADME, tissue-based. The conditions noted are these: read-out: Drug uptake. In outline: as §1
The nature of data set [7]: Drug level in Sprague-Dawley rat lung after 168 hrs. The class given is ADME, tissue-based. To be noted: read-out: Drug uptake. In outline: as §1
A short description of data set [8]: Drug level in Sprague-Dawley rat plasma after 4 hrs. The conditions noted are these: read-out: Drug uptake. In kind it is ADME, cell-free. A digest of the protocol: as §1
A short description of data set [9]: Drug level in Sprague-Dawley rat plasma after 24 hrs. The class given is ADME, cell-free. To be noted: read-out: Drug uptake. A digest of the protocol: as §1

As a reminder, the half-life is the time in which the quantity being followed falls by half. Lower therefore signals fast loss. In general, CC50 refers to the concentration giving 50% cytotoxicity. By EC50 is commonly meant the concentration at which the effect is half-maximal. High values mean weaker potency, low ones greater potency. As to `Cc1ccc(O)c(Cn2c(NC3CCN(CCN)CC3)nc3ccccc32)n1`, the half-life in data set [1] is 211 h. For the same molecule, the cytotoxic concentration (CC50) in [2] was more than 100 µM. For the same molecule, in data set [3], it took 0.000316 µM to reach a half-maximal effect (EC50).
Turning to `Cc1ccc(O)c(Cn2cnc3c(C)cccc32)n1`, in [4], the concentration at 4 h was determined as 3.9 ng/mL.
On to `CNS(=O)(=O)CCCN1CCC(Nc2nc3c(C)cccc3n2Cc2nc(C)ccc2O)CC1`, for which, in [1], the half-life is 32 h. This molecule also had a 50% cytotoxic concentration (CC50) in [2] of 79.4 µM. The molecule further gave an EC50 in [3] of 0.0501 µM.
The like results for `Cc1ccc(O)c(Cn2c(NC3CCN(CCC(N)=O)CC3)nc3c(C)cccc32)n1` were, in that order, 46 h, more than 100 µM and 0.0501 µM.
Regarding `Cc1ccc(O)c(Cn2c(NC3CCN(CCC(=O)O)CC3)nc3c(C)cccc32)n1`, the 50% cytotoxic concentration (CC50) in data set [2] is more than 100 µM. In data set [3], this molecule had a concentration for a half-maximal effect (EC50) of 0.158 µM.
The like results for `Cc1ccc(O)c(Cn2c(NC3CCN(C)CC3)nc3c(C)cccc32)n1` were, in that order, 50.1 µM and 0.158 µM.
In data set [1], `Cc1ccc(O)c(Cn2c(NC3CCN(CC(O)CN(C)C)CC3)nc3c(C)cccc32)n1` (stereo not drawn) gave a half-life of 556 h. Moreover, the half-maximal cytotoxic concentration (CC50) in data set [2] was more than 100 µM. In data set [3], this molecule gave an EC50 of 0.00316 µM.
The like results for `Cc1ccc(O)c(Cn2c(NC3CCN(CCO)CC3)nc3c(C)cccc32)n1` were, in that order, 29 h, more than 100 µM and 0.02 µM.
In data set [2], `CC(=O)NCCNc1nc2c(C)cc(C)cc2n1Cc1nc(C)ccc1O` showed a CC50 of 12.6 µM. This molecule also gave a concentration for a half-maximal effect (EC50) in [3] of 5.01 µM.
As to `Cc1ccc(O)c(Cn2c(NC3CCN(CCN4CCOCC4)CC3)nc3c(C)cccc32)n1`, in data set [1], the half-life was 35 h. In addition, in data set [2], the CC50 was 63.1 µM. In data set [3], this molecule showed an EC50 of 0.158 µM.
In the case of `Cc1ccc(O)c(Cn2c(NC3CCN(CCC(C)C)CC3)nc3c(C)cccc32)n1`, the cytotoxic concentration (CC50) in data set [2] was more than 100 µM. In [3], this molecule showed an EC50 of 0.631 µM.
Molecule `Cc1cc(C)c2nc(NCC(O)CO)n(Cc3nc(C)ccc3O)c2c1` (stereo not drawn) registered a half-life in data set [1] of less than 24 h. Moreover, in [2], the CC50 is 50.1 µM. In [3], this molecule showed an EC50 of 0.0398 µM.
The like results for `Cc1cc(C)c2nc(NCCCN3CCN(C)CC3)n(Cc3nc(C)ccc3O)c2c1` were, in that order, 80 h, 50.1 µM and 0.0251 µM.
In turn, `Cc1cc(C)c2nc(NCCNc3ccccc3)n(Cc3nc(C)ccc3O)c2c1` gave a CC50 in [2] of 3.16 µM. In addition, the EC50 in [3] was more than 100 µM.
`Cc1cc(C)c2nc(NCCCN3CCOCC3)n(Cc3nc(C)ccc3O)c2c1` had a half-life in data set [1] of 14 h. Moreover, the CC50 in data set [2] was 50.1 µM. In data set [3], this molecule showed a concentration giving a half-maximal response (EC50) of 0.126 µM.
For `Cc1cc(C)c2nc(NCCc3ccccc3)n(Cc3nc(C)ccc3O)c2c1`, in [2], the CC50 is 6.31 µM. Further, in data set [3], the EC50 is more than 100 µM.
As for `Cc1ccc(O)c(Cn2c(NC3CCN(CCN4CCCC4)CC3)nc3c(C)cccc32)n1`, the half-life in data set [1] is 206 h. The same molecule had a CC50 in data set [2] of 39.8 µM. Besides, a half-maximal response in [3] (EC50) required 0.01 µM.
Taken in the same sequence, the figures for `CNCCCNc1nc2c(C)cc(C)cc2n1Cc1nc(C)ccc1O` were 93 h, 50.1 µM and 0.000631 µM.
As for `CCCCNc1nc2c(C)cc(C)cc2n1Cc1nc(C)ccc1O`, in data set [2], the midpoint of cytotoxicity, the CC50, lay at 7.94 µM. The molecule further gave an EC50 in data set [3] of more than 100 µM.
Taken in the same sequence, the figures for `Cc1cc(C)c2nc(NCCCO)n(Cc3nc(C)ccc3O)c2c1` were 63.1 µM and 0.158 µM.
`Cc1cc(C)c2nc(NCCCN)n(Cc3nc(C)ccc3O)c2c1` had a half-life in [1] of 68 h. Also, in data set [2], the CC50 is more than 100 µM. This molecule had a half-maximal effective concentration (EC50) in data set [3] of 0.000251 µM.
The like results for `Cc1ccc(O)c(Cn2c(NC3CCN(CCCS(N)(=O)=O)CC3)nc3c(C)cccc32)n1` were, in that order, 57 h, more than 100 µM and 0.0126 µM.
In data set [2], `Cc1ccc(O)c(Cn2c(NC3CCN(CC(O)C(C)(C)C)CC3)nc3c(C)cccc32)n1` (stereo not drawn) gave a cytotoxic concentration (CC50) of 39.8 µM. The molecule further had an EC50 in data set [3] of 0.794 µM.
In the case of `NCCN1CCC(Nc2nc3ccccc3[nH]2)CC1`, the concentration at 24 h in data set [5] was determined as 295 ng/mL; in data set [9], 6.1 ng/mL. In addition, the concentration at 96 h in data set [6] was found to be 83.7 ng/mL. The concentration at 168 h in data set [7] is 37.8 ng/mL. Besides, the concentration at 4 h in [4] was 247 ng/mL; in data set [8], 11.8 ng/mL.
For the molecule `Cc1ccc(O)c(Cn2c(NC3CCN(CCN)CC3)nc3c(C)cccc32)n1` [JNJ 2408068], the half-life in [1] was 153 h. In addition, the concentration at 24 h was 559 ng/mL in data set [5] and 0.33 ng/mL in data set [9]. In data set [2], this molecule showed a CC50 of more than 100 µM. Besides, the concentration at 96 h in [6] turned out to be 439 ng/mL. Also, the concentration at 168 h in data set [7] came out at 387 ng/mL. The molecule also had an EC50 in data set [3] of 0.000251 µM. Besides, the concentration at 4 h in data set [4] is 576 ng/mL; in data set [8] it was 0.97 ng/mL.
